High-throughput results: PubChem BioAssay, several laboratories
This is a sample that favours compounds with a hit; in the whole collection about 2.4% have one here.
CendR NRP1 mod: modulators of CendR peptide binding to NRP-1, primary screen, biochemical, fluorescence polarization, uHTS; Neuropilin-1 (Homo sapiens), O14786; FAM-RPARPAR peptide binding to NRP-1; inhibition, % at 25 µM; 360,000 compounds, 0.85% hits; AID 602438, 2012;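 active = inhibition or corrected inhibition above about 18%, plus a signal ratio from 0.5 to 1.5, limit read from the data, passing the limit was not always enough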
Myeloid diff MLP: induction of myeloid progenitor differentiation, primary screen, cell-based, flow cytometry, MLPCN library; ER-HoxA9 myeloid progenitors, lysozyme-GFP differentiation; calls only at 10 µM; 360,000 compounds, 1% hits;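 active = normalized GFP-positive differentiation at or above the plate's own cutoff, the solvent-only control mean plus 3 SD; inconclusive = no clear call, values can overlap the other calls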;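 note: cells exposed to compound for four days before flow analysis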
DAGLB inh: DAGLB lipase inhibitors, primary screen, biochemical, fluorescence, HTS. Diacylglycerol lipase-beta (Homo sapiens), Q8NCG7. HEK293T DAGLB membrane lysate, EnzChek fluorogenic substrate. inhibition, % at 5.17 µM. 340,000 compounds, 0.059% hits; in the data active = inhibition above about 34%;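 note: 0% = enzyme with vehicle and 100% = wells lacking enzyme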
MIN6 prolif: inducers of MIN6 beta-cell proliferation, primary screen, ATP luminescence, uHTS. MIN6 cells proliferation, ATPlite luminescence, 48 h; cells starved in 0.2% serum; 100% = growth in 10% serum. proliferation, % at 10 µM. 330,000 compounds, 0.29% hits;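 active = compounds whose signal lies at least 3.5 SD above the mean of all wells on their plate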;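 note: 0% = DMSO-treated cells in low-serum medium and 100% = 10% serum control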
SENP1 inh: human SENP1 catalytic domain inhibitors, primary screen, biochemical, FRET, uHTS | recombinant SENP1 catalytic domain, CyPet-SUMO1-YPet FRET cleavage | AID 624204, 2012 | 360,000 compounds, 0.21% hits | inhibition, % at 10 µM | Sentrin-specific protease 1 (Homo sapiens), Q9P0U3;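 active = inhibition at least 30% at 10 µM, raw YFP signal under a set limit, fluorescence ratio 0.5 to 1.5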;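 note: 0% = enzyme with DMSO and 100% = no enzyme wells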
Target sequence (Q9P0U3 419-644 limits assumed): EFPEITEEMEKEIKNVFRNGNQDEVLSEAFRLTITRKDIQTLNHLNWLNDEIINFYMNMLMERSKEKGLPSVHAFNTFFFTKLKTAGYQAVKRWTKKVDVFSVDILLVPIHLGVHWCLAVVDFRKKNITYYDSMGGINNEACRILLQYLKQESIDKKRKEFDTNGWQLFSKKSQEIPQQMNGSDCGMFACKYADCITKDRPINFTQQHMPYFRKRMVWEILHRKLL
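Material: hSENP1 catalytic domain, recombinant; medium: Tris pH 8 with BME, BSA, NP40 and catalase; compound: single concentration of 10 µM compound, 0.5% DMSO final; technique: FRET read of cyan and yellow fluorescence; timing: 50 min enzyme reaction, room temperature, light-protected; reagent: SFCypet-SUMO1-SFYpet substrate at 25 nM; control set: no-enzyme low, enzyme-DMSO high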
MT1-MMP act inh: blockers of MT1-MMP proenzyme processing, primary screen, HT1080 RFP-PRO-GFP cells, GFP/RFP fluorescence; GFP/RFP ratio change, % at 20 µM; Matrix metalloproteinase-14 (Homo sapiens), P50281; GFP/RFP ratio fluorescence, overnight; percent of plate control window, DMSO zero; 360,000 compounds, 0.061% hits;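 active = GFP/RFP ratio change of at least 30% with cell ATP level not reduced by more than half and red fluorescence within 50% of control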
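Test system: HT1080 RFP-PRO-GFP cells; Benchmarks: DMSO and RFP-L50D-GFP cell wells; Timing: cells overnight before dosing, compound overnight, 37 °C, 5% CO2; Compound: one 20 µM compound dose with 1% DMSO; Read-out: GFP/RFP fluorescence ratio.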
Myeloid diff: inducers of myeloid progenitor differentiation, confirmation, cell-based, GFP/Mac1 flow cytometry, cherry pick 01; shares compounds with Myeloid diff MLP; ER-HoxA9 myeloid progenitors, GFP/Mac1 double-positive flow; calls only; 2,300 compounds, 2% hits;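 active = share of green or green-and-red cells above 9 and 9% in run 1 or 4 and 3% in run 2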
GFP autofluor: compound fluorescence in myeloid differentiation counter-screen; 2,300 compounds, 7.4% hits; fluorescence response, % (concentration not given with the values); shares compounds with Myeloid diff MLP; ER-HoxA9 myeloid progenitors, no estrogen, GFP autofluorescence flow cytometry; vehicle wells 0%, positive control 100%;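 active = over 5% cells positive for green fluorescent reporter, or over 2% positive for both it and APC stain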;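 note: range taken on the double positive population between DMSO and positive control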
The depositor's hits bear a star; i = inactive; u = inconclusive; x = no result given; + = active, no number.

SMILES	CendR NRP1 mod	Myeloid diff MLP	DAGLB inh	MIN6 prolif	SENP1 inh	MT1-MMP act inh	Myeloid diff	GFP autofluor
COc1ccc2[nH]c3nc(SCC(=O)NNC(=O)c4ccc(OC)c(OC)c4)nnc3c2c1	1	i	-1	-1	3	1	i	0
COc1ccccc1C(=O)NCCN=C1NS(=O)(=O)c2ccccc21	5	i	0	-5	0	3	x	x
COc1cccc(C#Cc2cnc3c(c2)C(=O)N([C@@H](C)CO)C[C@H](C)[C@H](CN(C)C(=O)C2CCC2)O3)c1	-6	i	0	x	-18	0	x	x
N/C(=N\OC(=O)Nc1ccccc1)c1ncc(C(F)(F)F)cc1Cl	-1	i	1	-2	2	4	x	x
COc1cccc(-n2nc(C#N)c(Cl)cc2=O)c1	-3	x	-25	-5	-1	15	x	x
COc1cc(OC)cc(C(=O)NNC(=O)c2ccccn2)c1	1	+	1	-2	1	2	i	0
COC(=O)CCCC1=CC2=C(c3ccccc3)C(=O)C(C)(OC(=O)C3CCCC3)C(=O)C2=CN1C1CCCCC1 (stereo unspecified)	1	i	3	-6	-16	-2	x	x
Oc1ccc(/C=C/c2ccc3ccccc3n2)cc1	-3	+	0	-6	20	-1	i	20*
CCN(C(=O)COc1cc(=O)n(CC)c2ccccc12)c1cc(Cl)ccc1OC	-11	i	-1	5	0	2	i	17*
CC12C(=O)N(CCC(=O)O)C(=O)C1C1C=CC2C1 (stereo unspecified)	-1	+	-1	3	-2	3	i	0
COc1cc2c(cc1OC)-c1cc3ccc4c(c3c[n+]1CC2)OCO4	46	+	-12	-6	30	-96	+	1
COC(=O)c1sccc1NC(=O)c1csc(C)c1	-6	+	-10	1	2	-9	i	0
N#CCCN(C(=O)COC(=O)c1ccc(S(=O)(=O)N2CCCC2)cc1)c1cccc(Cl)c1	9	i	0	0	-1	1	x	x
O=C(NCc1ccccc1)C(C1CC1)n1c(=O)c(-c2ccco2)nc2ccccc21 (stereo unspecified)	-50	i	x	x	-45	-11	x	x
O=C(Nc1ccc(Cl)cn1)c1ccc([N+](=O)[O-])o1	-6	+	-1	x	-53	-1	i	1
Cn1cc([C@]2(O)C(=O)Nc3ccc(F)cc32)c2ccccc21	0	i	x	x	-1	3	x	x
Cc1ccc(-c2nc(C=Nc3ccc(O)cc3)c(O)o2)cc1	-39	i	4	x	-29	-8	i	0
CC1(C(=O)NC2CCCCC2)CCC(=O)N1Cc1cccs1 (stereo unspecified)	0	i	-2	2	-5	0	i	0
O=C(CC1c2cc(F)ccc2C=C(c2ccsc2)N1c1ccc(C#CCCO)cc1)c1ccco1 (stereo unspecified)	-2	i	x	x	1	-10	i	0
O=[N+]([O-])c1ccc(O)c(CN2CCCCCC2)c1	12	i	-1	1	2	2	i	0
NC(=S)N/N=C/c1ccccc1OCCSc1ccc(Cl)cc1	5	i	0	0	2	-26	x	x
COC(=O)c1ccc(NC(=S)NC(=O)C2CCC2)cc1	10	i	-4	1	3	0	x	x
Cc1n[nH]c(=O)n(N=Cc2cccs2)c1=O	-2	i	-5	x	3	-3	x	x
N/C(=N\OC(=O)C12CC3CC(CC(C3)C1)C2)c1ccccc1	-4	i	-3	-5	3	6	x	x
COc1ccc(N2CCN(c3ccc(N4C(=O)CC(C)C4=O)cc3[N+](=O)[O-])CC2)cc1 (stereo unspecified)	6	i	2	0	0	4	x	x
SMILES	CendR NRP1 mod	Myeloid diff MLP	DAGLB inh	MIN6 prolif	SENP1 inh	MT1-MMP act inh	Myeloid diff	GFP autofluor
COC(=O)c1ccc(Nc2cc(C)nc3ccc(C)cc23)cc1	0	+	-2	-4	-2	1	i	3
CCN(CC(=O)NCc1ccc(Cl)cc1)C(=O)CCC(=O)c1ccc(F)cc1	-1	+	2	0	2	-1	i	0
CC(=O)Oc1cc(C)cc2oc(=O)cc(-c3ccccc3)c12	-2	i	0	-3	-2	2	i	0
COc1ccc(Cn2cc(C(=O)O)c(=O)c3ccccc32)cc1	7	i	0	0	3	8	x	x
COc1ccc(C[C@@H]2CN3C(=NC[C@@H]3C)N2CCNC(=O)c2ccc(C)c(Br)c2)cc1	-2	+	3	-8	0	4	i	0
Cc1ccc(C)c(-c2csc(NC(=O)C3=COCCO3)n2)c1	-19	i	-8	-7	0	-1	i	0
Cn1ccc2c(-c3ccc(C(C)(C)C)cc3)cc3c(c21)C1CCC3O1 (stereo unspecified)	-7	+	x	x	-8	-3	+	0
COc1ccccc1NC(=O)c1cccc(S(=O)(=O)N2CCN(c3ccccc3)CC2)c1	10	i	-3	1	1	5	i	0
Cc1ccc(-c2nc(CS(=O)CC(=O)NC3CCCC(C)C3C)c(C)o2)cc1 (stereo unspecified)	0	i	-1	-2	4	4	x	x
O=C(CSc1ccc(-c2ccco2)nn1)c1ccc(F)cc1	8	i	1	0	-2	8	x	x
CC1CCN(c2nc(-c3ccccc3O)nc3ccccc23)CC1	-13	i	1	-5	3	-4	x	x
CC1=CNC(=O)CC(C)(C)C1	-13	i	x	x	0	3	x	x
CCOC(=O)C1=C(Cc2ccc(C)cc2)C(=O)c2ccccc2C1=O	x	x	x	-6	x	x	x	x
O=C(/C=C/c1cccc(C(F)(F)F)c1)Nc1cccc(C(F)(F)F)c1	-2	i	-12	-4	-1	-28	i	0
